Test system: calf thymus double-stranded DNA (dsDNA)
Assay: Thermal transition of DNA
Format: binding
Conditions: 15 μM compound, calf thymus dsDNA 6 μg/ml, pH 7.0
Summary of the method: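 Calf thymus dsDNA (6 μg/ml) in 0.1 M sodium phosphate pH 7.0 with 1% DMSO was tested with or without test compound, with ethidium bromide as intercalator control. Samples were equilibrated at 78 °C for 10 min, then raised 1 °C every 2 min. Absorbance was recorded on a spectrophotometer with a thermoelectric cell holder, and compound-only absorbance was subtracted to give Tm.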

For `CC[n+]1c(-c2ccccc2)c2cc(N)ccc2c2ccc(N)cc21` [ethidium bromide, reference compound], the “effect on melting temperature (Tm) / thermal transition of dsDNA” value was “clear shift of thermal transition”.

— article PMC2943143 (Biochemical pharmacology, 2010)
